Screening data as filed in PubChem BioAssay.
Only some compounds are listed: those with a hit (about 0.86% of all), similar ones and a draw of the others.
CCR6 antagonist: blocks CCL20-driven beta-arrestin recruitment at human CCR6; inhibition, % at 20 µM; 340,000 compounds, 0.49% hits; CHO-K1 CCR6 PathHunter beta-arrestin, luminescence, CCL20-stimulated;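 active means compounds whose inhibition of the agonist-driven luminescence signal at 20 µM reaches about 50%, limit read from the data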;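 further: cells stimulated with CCL20 at 14 nM final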
APJ antag: antagonists of human APJ apelin receptor. CHO-K1 APJ beta-arrestin complementation, luminescence. inhibition, % at 20 µM. 330,000 compounds, 0.32% hits. AID 2521;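 active means inhibition above about 40% at 20 µM, limit read from the data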;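 further: cells challenged with 10 nM apelin-13 agonist together with compound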
Target sequence (P35414 whole entry, looked up): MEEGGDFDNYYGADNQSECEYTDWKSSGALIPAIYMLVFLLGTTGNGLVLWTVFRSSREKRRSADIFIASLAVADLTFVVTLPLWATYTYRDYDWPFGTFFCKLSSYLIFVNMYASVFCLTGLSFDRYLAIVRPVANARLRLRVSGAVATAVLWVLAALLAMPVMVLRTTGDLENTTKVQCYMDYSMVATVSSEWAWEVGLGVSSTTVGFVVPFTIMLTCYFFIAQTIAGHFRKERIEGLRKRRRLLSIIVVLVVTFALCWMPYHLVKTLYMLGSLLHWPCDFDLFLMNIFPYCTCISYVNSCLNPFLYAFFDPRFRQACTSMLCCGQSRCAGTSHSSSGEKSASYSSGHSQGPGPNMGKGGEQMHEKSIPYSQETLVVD
hiPSC survival: enhancers of human iPSC single-cell survival; hiPSC single-cell survival, ATPlite luminescence; 100% = ROCK inhibitor wells, 0% = DMSO; survival enhancement, % at 20 µM; 360,000 compounds, 0.044% hits; AID 602274; in the data active means survival enhancement above about 18%;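 further: cells exposed to compounds for 16 hours before the ATP read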
APJ agonist: activates the human apelin receptor APJ | AID 2520 | CHO-K1 APJ PathHunter beta-arrestin, luminescence; 0% DMSO wells, 100% apelin | 330,000 compounds, 0.11% hits | activation, % at 20 µM;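 active means activation more than six SD over the plate average, tested at 20 µM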
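Assay system: engineered CHO-K1 APJ arrestin reporter cells; Amount: 1000 CHO-K1 reporter cells seeded per well; Dosing: one dose, 20 µM compound, 1% DMSO; Times: compound stimulation 90 min at 25 °C, detection 60 min; Measured by: luminescent beta-gal fragment complementation, chemiluminescent substrate; Read-out: APJ–arrestin association signal; Controls: DMSO vs Apelin-13 10 nM.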
DAGLB inh: blocks human DAGLB lipase activity; HEK293T DAGLB membrane lysate, EnzChek fluorogenic substrate; inhibition, % at 5.17 µM; 340,000 compounds, 0.059% hits; in the data active means inhibition above about 34%
CXCR6 inh: CXCR6 (human) receptor inhibition; O00574; CHO-K1 PathHunter CXCR6 beta-arrestin, luminescence; inhibition, % at 20 µM; 360,000 compounds, 0.36% hits; in the data active means inhibition above about 34%, passing the limit was not always enough;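 further: antagonist mode with CXCL16 agonist at 10 nM final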
APJ ag confirm: APJ receptor agonism confirmation; 310 compounds, 10% hits; CHO-K1 APJ PathHunter beta-arrestin, luminescence; AID 2764; activation, % at 20 µM; shares compounds with APJ agonist;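 active means activation above 40%, taking the highest of four retests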
Numbers stand for hits.

Results for Cc1cc(C)cc(S(=O)(=O)c2cn(C)c3cc(N4CCN(C)CC4)c(F)cc3c2=O)c1 ?
CCR6 antagonist: inactive; APJ antag: inactive; hiPSC survival: inactive; APJ agonist: 38; DAGLB inh: inactive; CXCR6 inh: inactive; APJ ag confirm: inactive

Results for CCOC(=O)c1oc2nc3c(cc2c1N)CCCC3 ?
CCR6 antagonist: inactive; APJ antag: inactive; hiPSC survival: inactive; APJ agonist: 117; CXCR6 inh: inactive; APJ ag confirm: inactive

Results for O=C1O/C(=C/c2ccccc2)c2ccccc21 ?
CCR6 antagonist: inactive; APJ antag: inactive; hiPSC survival: inactive; APJ agonist: inactive; DAGLB inh: inactive; CXCR6 inh: inactive

What do the screens show for `COc1ccc(N=N/C(=C\O)C(=O)c2cccs2)cc1`?
CCR6 antagonist: inactive; APJ antag: inactive; hiPSC survival: inactive; APJ agonist: inactive; DAGLB inh: inactive; CXCR6 inh: inactive

What do the screens show for `Cc1ccc(-n2nnc3c(=O)oc4ccccc4c32)cc1`?
CCR6 antagonist: inactive; APJ antag: inactive; hiPSC survival: inactive; APJ agonist: 32; DAGLB inh: inactive; CXCR6 inh: inactive; APJ ag confirm: inactive

How did N#CC1=C(c2ccccc2)/C(=C/c2ccccc2)OC1=O do in these assays?
CCR6 antagonist: 64; APJ antag: inactive; hiPSC survival: inactive; APJ agonist: 17; DAGLB inh: inactive; CXCR6 inh: inactive; APJ ag confirm: inactive

How did CCOc1ccc(N2C(=O)CC(N(CCc3ccc(OC)c(OC)c3)C(=O)/C=C/C(=O)O)C2=O)cc1 (stereo not drawn) do in these assays?
CCR6 antagonist: inactive; APJ antag: inactive; hiPSC survival: inactive; APJ agonist: inactive; DAGLB inh: inactive; CXCR6 inh: inactive

How did O=S(=O)(NCCc1ccc(Cl)cc1)c1cccc2cccnc12 do in these assays?
CCR6 antagonist: inactive; APJ antag: inactive; hiPSC survival: inactive; APJ agonist: inactive; DAGLB inh: inactive; CXCR6 inh: inactive

How did COc1cccc(N2CCN(c3ncnc4c3[nH]c3ccccc34)CC2C)c1 (stereo not drawn) do in these assays?
APJ antag: inactive; APJ agonist: 19; APJ ag confirm: 41

How did N#Cc1nc(-c2ccc(OCc3ccc(Cl)cc3)cc2)oc1N1CCOCC1 do in these assays?
CCR6 antagonist: inactive; APJ antag: inactive; hiPSC survival: inactive; APJ agonist: 25; DAGLB inh: inactive; CXCR6 inh: inactive; APJ ag confirm: inactive

Results for Cc1ccc(C2C(C#N)=C(N)Oc3nc(-c4ccccc4)[nH]c32)o1 (stereo not drawn) ?
CCR6 antagonist: inactive; APJ antag: inactive; hiPSC survival: inactive; APJ agonist: 30; DAGLB inh: inactive; CXCR6 inh: inactive; APJ ag confirm: inactive

What do the screens show for `N#Cc1cnc(NN)nc1`?
CCR6 antagonist: inactive; APJ antag: inactive; hiPSC survival: inactive; APJ agonist: inactive; DAGLB inh: inactive; CXCR6 inh: inactive

What do the screens show for `CCC(=O)NC1=C(NC(C)c2ccccc2)C(=O)c2ccccc2C1=O` (stereo not drawn)?
CCR6 antagonist: inactive; APJ antag: inactive; hiPSC survival: inactive; APJ agonist: inactive; DAGLB inh: inactive; CXCR6 inh: inactive

What do the screens show for `COc1ccc2noc3c2c1C(=O)c1ccccc1-3`?
CCR6 antagonist: inactive; APJ antag: inactive; hiPSC survival: inactive; APJ agonist: 21; DAGLB inh: inactive; CXCR6 inh: inactive; APJ ag confirm: inactive

What do the screens show for `Cc1ccc(C)c2[nH]c(=O)c(CCNC(=O)c3cc4ccccc4o3)cc12`?
CCR6 antagonist: inactive; APJ antag: inactive; hiPSC survival: inactive; APJ agonist: 12; DAGLB inh: inactive; CXCR6 inh: inactive; APJ ag confirm: inactive

What do the screens show for `COC(=O)C1(Cc2cc(-c3cccnc3)no2)CCN(C(=O)OC(C)(C)C)CC1`?
CCR6 antagonist: inactive; APJ antag: inactive; hiPSC survival: inactive; APJ agonist: 36; DAGLB inh: inactive; CXCR6 inh: inactive; APJ ag confirm: inactive

How did O=C(COC(=O)c1ccc(Br)o1)NC1CCCc2ccccc21 (stereo not drawn) do in these assays?
CCR6 antagonist: inactive; APJ antag: inactive; hiPSC survival: inactive; APJ agonist: inactive; DAGLB inh: inactive; CXCR6 inh: inactive

How did Fc1ccc(-c2nc3ccc(Cl)cn3c2Cc2cccc(F)c2)cc1 do in these assays?
hiPSC survival: inactive; CXCR6 inh: inactive

What do the screens show for `COc1cc(/C=C(/C#N)c2nc3ccccc3[nH]2)ccc1OCC(=O)Nc1ccccc1C(C)C`?
CCR6 antagonist: inactive; APJ antag: inactive; hiPSC survival: inactive; APJ agonist: 29; DAGLB inh: inactive; CXCR6 inh: inactive; APJ ag confirm: inactive

How did O=C1NN(c2cccc(Br)c2)C(=O)/C1=C\c1ccc(O)cc1 do in these assays?
CCR6 antagonist: inactive; APJ antag: inactive; hiPSC survival: inactive; APJ agonist: inactive; DAGLB inh: inactive; CXCR6 inh: inactive

How did Cc1ccc2nc(N(CCCN(C)C)C(=O)c3ccc(S(=O)(=O)N4CCc5ccccc5C4)cc3)sc2c1 do in these assays?
CCR6 antagonist: inactive; APJ antag: inactive; hiPSC survival: inactive; APJ agonist: 79; DAGLB inh: inactive; CXCR6 inh: inactive; APJ ag confirm: 46

Results for CC(C)CCN(C(=S)NC(=O)C1CCCCC1)c1c(N)n(Cc2ccccc2)c(=O)[nH]c1=O ?
CCR6 antagonist: inactive; APJ antag: inactive; hiPSC survival: inactive; APJ agonist: 33; DAGLB inh: inactive; CXCR6 inh: inactive; APJ ag confirm: inactive

How did CCCc1cc(=O)oc2cc(OCC(=O)N3CC[C@@]4(O)CCCC[C@H]4C3)ccc12 do in these assays?
hiPSC survival: inactive; CXCR6 inh: inactive

What do the screens show for `Cc1ccsc1C(=O)OCC(=O)NCCNC(=O)COC(=O)c1sccc1C`?
CCR6 antagonist: inactive; APJ antag: inactive; hiPSC survival: inactive; APJ agonist: inactive; DAGLB inh: inactive; CXCR6 inh: inactive

What do the screens show for `COc1ccc(C(CNC(=O)c2cccc(S(=O)(=O)NCc3ccccc3)c2)N2CCOCC2)cc1` (stereo not drawn)?
CCR6 antagonist: inactive; APJ antag: inactive; hiPSC survival: inactive; APJ agonist: inactive; DAGLB inh: inactive; CXCR6 inh: inactive

How did CCc1nnc(NC(=O)CSc2nc3cccnc3n2C2CCCCC2)s1 do in these assays?
CCR6 antagonist: inactive; APJ antag: inactive; hiPSC survival: inactive; APJ agonist: 53; DAGLB inh: inactive; CXCR6 inh: inactive; APJ ag confirm: 62

Results for Cc1cc(C)c2[nH]c(O)c(N=NC(=S)NCC3CCCO3)c2c1 (stereo not drawn) ?
CCR6 antagonist: inactive; APJ antag: inactive; hiPSC survival: inactive; APJ agonist: inactive; DAGLB inh: inactive; CXCR6 inh: inactive
